# Bioassay records (PubChem)
# Calpain2 inh – calpain II (pig) inhibition | purified calpain II, fluorogenic peptide substrate, 30 min | inhibition, % at 16 µM | 220,000 compounds, 0.37% hits;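 active = inhibition above about 50%, limit read from the data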
# RBBP9 inhibitor – blocks human serine hydrolase RBBP9; inhibition, % at 7.94 µM; O75884; 220,000 compounds, 0.2% hits; recombinant RBBP9, FP-Rh probe fluorescence polarization;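 active = inhibition above the campaign mean of all tested compounds plus 3 SD, cut at about 14% in these data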;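 note: plate controls were DMSO wells with RBBP9 for no effect and wells lacking RBBP9 protein for full effect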
# Target sequence (O75884 whole entry, looked up): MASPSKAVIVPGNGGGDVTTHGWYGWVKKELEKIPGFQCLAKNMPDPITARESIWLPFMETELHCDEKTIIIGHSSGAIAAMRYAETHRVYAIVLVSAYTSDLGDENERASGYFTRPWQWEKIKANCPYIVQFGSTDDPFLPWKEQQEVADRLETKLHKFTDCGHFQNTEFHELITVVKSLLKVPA
#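 Test system: recombinant human RBBP9; Timing: 30 min then 45 min, 25 °C; Detection: fluorescence polarization; Control set: RBBP9 with DMSO as uninhibited control, no-protein wells as full inhibition; Compound dosing: one concentration, 7.94 µM nominal, 0.794% DMSO; Probe or stimulus: FP-Rh activity-based probe, 375 nM before mixing.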
# TNF necrop inh – inhibitors of TNF-alpha induced necroptosis in Jurkat FADD-/- cells; Jurkat FADD-/- TNF necroptosis rescue, ATP luminescence, 24 h; 0 = TNF only, 100 = no-TNF cells; activation (protection from cell death), % at 10 µM; 220,000 compounds, 0.068% hits; AID 463075;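 active = activation, meaning protection from cell death, of at least 50% relative to plate controls; inactive = activation below 50%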;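 note: necroptosis triggered by 40 ng/mL TNF-alpha added together with compound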
# Wee1 stabilizer – blocks degradation of human Wee1 kinase | HeLa Luc-Wee1K328M stability, luciferase luminescence; 100% = proteasome inhibitor MG132 effect | reporter increase, % at 5 µM | 220,000 compounds, 1.2% hits;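 active = activation above the mean of all tested compounds plus 3 SD, set per screening run, cut at about 8.8% in these data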;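 note: cells exposed to compound for 20 h before luminescence read; 0% = DMSO alone and 100% = MG132 at 30 µM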
# Pf gamet viab – inhibitors of late stage P. falciparum gametocyte viability. P. falciparum stage V gametocytes, ATP luminescence, 24 h. inhibition, % at 10.9 µM. 150,000 compounds, 0.065% hits. AID 743093;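 active = inhibition above the mean plus 3 SD of compounds within the control limits, set per campaign, cut at about 38% in these data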;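 note: 0% = DMSO wells and 100% = medium only without gametocytes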
# L929 necroptosis – blocks zVAD induced death of L929 cells | L929 zVAD necroptosis rescue, ATP luminescence, 24 h; with zVAD 60 µM | viability rescue, % at 10 µM | 220,000 compounds, 0.38% hits;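 active = activation, scaled between plate controls, above about 75%, limit read from the data; inactive = activation under that limit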;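 note: 0% = zVAD with DMSO and 100% = DMSO alone without zVAD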
# Wee1 stab conf – confirmation of human Wee1 degradation inhibitors | shares compounds with Wee1 stabilizer | HeLa Luc-Wee1K328M degradation, luminescence; vehicle 0%, proteasome-blocked wells 100% | activation, % at 5 µM | 1,100 compounds, 4% hits; in the data active = activation above about 8.9%
# The depositor's hits bear a star; i = inactive; . = not tested or not shown. Most compounds without a hit are left out; they make up all but 2.1% or so of the library.
SMILES,Calpain2 inh,RBBP9 inhibitor,TNF necrop inh,Wee1 stabilizer,Pf gamet viab,L929 necroptosis,Wee1 stab conf
CCOc1ccc(S(=O)(=O)NCCC(=O)N2CCN(c3ccc(OC)cc3)CC2)cc1,26.1,-4.7,0.7,11.2*,0.6,0.2,-1.4
Cc1nnc(NC(=O)c2ccc3ccccc3n2)s1,8.3,5.4,-2.2,14.1*,-19.5,-1.2,6.3
CCOC(=O)/C(C#N)=C\C1=C(N2CCOCC2)CC(C)(C)OC1,-10.2,-8.0,1.1,-0.7,7.4,0.8,.
Cc1ccc(C(=O)COC(=O)c2ccc(-c3cnc4ccccc4n3)cc2)cc1C,12.1,-8.2,-1.5,0.8,-27.4,48.8,.
O=C(Nc1cccs1)Nc1ccc(Br)cc1F,0.6,-6.4,1.1,13.8*,15.5,1.9,-1.8
COc1ccc(N(CC(=O)Nc2c(C)n(C)n(-c3ccccc3)c2=O)S(=O)(=O)c2ccc(F)cc2)cc1,21.8,3.4,0.4,13.2*,0.1,-0.4,-0.4
NS(=O)(=O)c1ccc(NC(=O)CSc2nc3ccccc3[nH]2)cc1,-22.7,-3.5,3.8,11.3*,8.6,1.1,2.2
COc1ccc(CNC(=O)C/C(C)=N/NC(=O)Cc2ccc(OC)cc2)cc1,7.3,2.7,1.4,-1.0,.,1.0,.
Cc1ccc2nc(C3CCN(CC(=O)Nc4ccc5c(c4)OCCO5)CC3)[nH]c2c1,25.8,2.6,-3.0,12.1*,.,0.1,-0.2
C=CS(=O)(=O)c1ccc(Oc2ccc(S(=O)(=O)C=C)cc2)cc1,-13.3,-9.2,32.2,15.2*,-6.4,.,14.2*
CN1CCC(N(C)C(=O)CCc2nc3ccccc3c(=O)[nH]2)CC1,-14.0,1.7,0.6,3.3,-3.9,0.7,.
COc1ccc([N+](=O)[O-])cc1NC(=O)CCN1CCN(CCO)CC1,-6.8,3.4,1.8,18.6*,.,0.9,-2.0
Nc1cccc(C2=Nc3cccc4cccc(c34)N2)c1,29.2,-5.3,-4.5,11.8*,-7.0,1.6,0.5
CCc1cc(=O)oc2cc(C)cc(OCC(=O)C(C)(C)C)c12,-381.4,3.0,1.2,-4.1,-23.4,-1.5,.
Cc1cccc(C)c1NC(=O)CSc1nnc(-c2cccnc2)o1,-19.1,-9.7,0.4,-2.8,.,0.8,.
CNC(=O)c1c(Cl)cnn1-c1ccc(F)cc1,8.6,-0.5,-0.3,13.4*,.,0.8,2.6
COC(=O)Cc1c(C(=O)OC)nnn1-c1ccc(OC(F)(F)F)cc1,39.2,-14.0,0.1,15.9*,4.7,-1.2,4.7
O=C1C2C3C=CC(CC3)C2C(=O)N1c1ccc(Cl)cc1Cl (stereo not drawn),.,.,.,.,-0.8,.,.
CC(C)Cn1c(N)c(C(=O)COC(=O)c2ccc([N+](=O)[O-])o2)c(=O)n(C)c1=O,1.1,1.6,-5.9,15.7*,.,-0.8,3.1
O=C1NCC(O)=C1C=NCCCO,-64.3,-3.4,1.8,-3.9,.,6.0,.
CC(NC(=O)c1ccc(F)cc1)c1ccc(F)cc1 (stereo not drawn),14.6,6.7,6.4,0.7,-11.8,0.1,.
CCN(CC)CCCN=C(C)C1=C(O)c2ccccc2C1=O,11.7,-6.5,4.2,-2.1,19.8,-0.5,.
O=C(Nc1ccc2c(c1)OCCO2)Nc1ccc2c(c1)OCO2,-3.0,9.8,-1.9,2.8,.,0.9,.
CCC(C)NC(=O)CCSc1ccc(C)cc1 (stereo not drawn),20.6,-7.2,1.0,0.4,.,-0.1,.
CC(C)(C)OC(=O)C(Cl)(C(=O)OC(C)(C)C)c1ccc2nnnn2n1,6.0,4.4,-6.6,11.0*,-2.3,2.1,-0.2
O=C(Nc1cccc([N+](=O)[O-])c1)Nc1ccc2c(c1)OCCO2,-21.5,-7.0,0.4,16.7*,14.7,4.3,3.5
O=C1OCc2cc(NC(=O)C3CCCO3)ccc21 (stereo not drawn),0.7,8.7,-1.3,0.1,-15.4,0.1,.
COc1cc(OC)cc(C(=O)Nn2c(C)nc3ccccc3c2=O)c1,3.8,6.2,-3.6,-3.5,-25.7,0.1,.
